Screening data: PubChem, several laboratories
A selection: hits, their analogues and other compounds. The true share with any hit is near 6.1%.
BB579 growth dn – reduces growth of yeast BB579 in restrictive medium; hit rate 0.51% among 140,000; S. cerevisiae BB579 growth, OD615, 48 h; inhibition, % at 10 µM;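 active = inhibition above a set limit, 3 SD over the mean compound inhibition, cut at about 44% in these data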
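Material: Saccharomyces cerevisiae DeaD strain BB579, replicative lifespan model yeast; buffer or medium: CSMM-D restrictive synthetic medium containing dextrose (glucose); compound: 10 µM single dose, DMSO 0.25%; timing: 48 h compound exposure at 30 °C after 4 h preincubation; signal: turbidity as optical density at 615 nm; benchmarks: positive control amphotericin B 10 µg/mL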
WT yeast gro inh – growth inhibition of WT yeast, mitochondrial fusion screen. mitochondrial fusion phenotypic screen, WT strain. inhibition, % at 10 µM. hit rate 2.1% among 190,000. AID 1362; in the data active = inhibition above about 58%; tested in S. cerevisiae
Yeast life ext – extends the lifespan of yeast; AID 775; hit rate 0.68% among 130,000; inhibition of the nicotinamide effect, % at 10 µM; S. cerevisiae growth with nicotinamide, OD615; deaD strain in restrictive glucose medium;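 active = inhibition above a set limit, placed 3 SD over the median of all compounds, cut at about 26% in these data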
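Assay system: engineered S. cerevisiae DeaD replicative-lifespan strain, galactose-grown log-phase cells; Buffer or medium: CSMM-D glucose medium, restrictive; Probe or stimulus: nicotinamide 1.5 mM; Compound: single dose 10 µM compound, 0.25% DMSO; Schedule: 4 h preincubation then 48 h treatment at 30 °C; Technique: OD615 measurement.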
RAM inhibit – blocks the yeast RAM network. S. cerevisiae dse1pr::URA3 reporter, 5-FOA growth OD615, 2 d; analog-sensitive cbk1-as2 kinase mutant strain. inhibition, % at 50 µM. hit rate 1.8% among 190,000. AID 868;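 active = inhibition above a set limit, 3 SD over mean compound inhibition, cut at about 8.4% in these data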;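 also: inhibition rescues growth on 5-FOA so higher OD means more RAM inhibition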
DAT uptake mod – changed human dopamine transporter uptake under cocaine IC80; Q01959; B-score at 10 µM; LLC-PK1 hDAT cells, [14C]-dopamine uptake with cocaine IC80; actives deviate in either direction; hit rate 1.3% among 110,000;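 active = Z score or B-score, a plate-position-corrected score, falls beyond the plate's 99.7% confidence bounds, in either direction; inactive = both scores lie inside the 99.7% bounds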
Target sequence (Q01959 whole entry, looked up): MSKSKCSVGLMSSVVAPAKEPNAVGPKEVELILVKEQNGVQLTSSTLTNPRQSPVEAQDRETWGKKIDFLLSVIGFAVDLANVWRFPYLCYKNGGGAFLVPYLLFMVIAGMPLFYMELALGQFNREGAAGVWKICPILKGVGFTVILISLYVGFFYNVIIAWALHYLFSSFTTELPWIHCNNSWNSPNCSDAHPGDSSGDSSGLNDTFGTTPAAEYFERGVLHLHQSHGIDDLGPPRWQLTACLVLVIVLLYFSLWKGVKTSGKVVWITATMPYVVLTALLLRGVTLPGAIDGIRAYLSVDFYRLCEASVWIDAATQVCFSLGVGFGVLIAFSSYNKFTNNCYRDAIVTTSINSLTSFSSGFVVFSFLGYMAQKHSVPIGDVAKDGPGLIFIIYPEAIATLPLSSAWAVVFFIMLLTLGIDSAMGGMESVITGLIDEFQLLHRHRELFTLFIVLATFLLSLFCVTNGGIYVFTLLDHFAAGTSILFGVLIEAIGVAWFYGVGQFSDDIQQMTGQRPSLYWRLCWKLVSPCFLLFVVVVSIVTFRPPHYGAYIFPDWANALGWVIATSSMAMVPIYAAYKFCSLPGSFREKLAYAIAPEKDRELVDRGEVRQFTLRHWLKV
Measles CPE – protection of cells from measles virus; Measles virus-infected cells, CPE protection, absorbance; hit rate 1.5% among 140,000; protection (pct of control), % at 4 µM; in the data active = protection mostly above about 24%, no sharp cut-off; inactive = mostly below about 26%
RAM efflux-def – RAM network inhibition, efflux-deficient strain; shares compounds with RAM inhibit; S. cerevisiae efflux-deficient reporter strain, 5-FOA growth OD615, 2 days; max inhibition, %; 1,200 tested, under 10 active; AID 1305; call rule not given here
A number is an active result; . = inactive; / = not tested or not shown.

SMILES	BB579 growth dn	WT yeast gro inh	Yeast life ext	RAM inhibit	DAT uptake mod	Measles CPE	RAM efflux-def
CC(C)(C)C(=O)COC(=O)c1ccccc1O	.	.	.	.	.	.	/
Cc1ccc(SCCNC(=S)Nc2ccc(C)c(C)c2)cc1	.	.	.	12.6	.	.	.
CCOc1ccc(NC(=O)CNC(=O)c2ccc(OC)cc2)cc1	/	.	/	.	/	/	/
CCCCCC(=O)O[C@]1(C(C)=O)CC[C@H]2[C@@H]3CCC4=CC(=O)CC[C@]4(C)[C@H]3CC[C@@]21C	.	74	.	12	.	.	.
O=C(CN(C(=O)CSc1nnc(COc2ccccc2)o1)c1ccc(F)cc1)NC1CCCC1	.	.	.	15	.	.	.
COc1ccc(-c2nn(-c3ccccc3F)cc2CNCCn2nc(C)cc2C)cc1	/	.	/	.	/	/	/
COc1ccc(N(C)S(=O)(=O)c2cccc(C(=O)OCC(=O)Nc3sc4c(c3C#N)CCCCC4)c2)cc1	.	.	.	11	/	.	.
COc1ccc(C(=O)/C=C/c2ccc(N3CCCCC3)c([N+](=O)[O-])c2)c(OC)c1	.	.	.	17.4	/	49.9	.
CCOc1c(Cl)cc(C(=O)Nc2ccccc2-c2ccccc2)cc1Cl	.	.	.	14	/	.	.
CC(=O)c1ccc(NC(=O)C2Cc3ccccc3CN2C(=O)c2ccccc2)cc1 (stereo not given)	.	.	.	.	/	.	/
Cc1ccc(C(=O)O/N=C\c2ccc(N3CCCCC3)c([N+](=O)[O-])c2)cc1	.	.	.	15.9	.	.	.
O=C(CCl)Nc1nc(-c2ccco2)c(-c2ccco2)s1	.	.	.	.	/	.	/
CC(C)C[C@@H](CN(C)N=O)N(C[C@H](Cc1ccccc1)N(CCc1ccccc1)N=O)N=O	/	.	/	20	/	/	.
CCOc1ncccc1C(=O)N(C)CC(=O)Nc1ccccc1SC	.	.	.	.	/	.	/
COc1ccc(C(=O)/C=C/Nc2ccc(S(=O)(=O)Nc3onc(C)c3C)cc2)cc1	.	.	.	13	/	43	.
O=C(NCCn1cc(SCc2ccc(F)cc2)c2ccccc21)c1ccccc1F	.	.	.	13	.	.	.
O=C(Nc1ccc(Oc2ccc3ccccc3c2)cc1)c1ccco1	.	.	.	15	.	.	.
CSc1nc(NCc2ccco2)c2ccccc2n1	.	.	.	.	.	.	/
CCOC(=O)CSc1nc2ccc(NC(C)=O)cc2s1	.	.	.	.	.	.	/
CCN1C(=O)C(CC(=O)Nc2ccc(OC)cc2)N(CCc2ccc(F)cc2)C1=S (stereo not given)	/	.	/	15.6	/	/	.
CC(Cc1ccccc1)NC(=O)CSc1nc2nc3c(cc2c(=O)n1-c1ccccc1)COC(C)(C)C3 (stereo not given)	.	.	.	.	.	.	/
Cc1cc(S(=O)(=O)N(Cc2cccs2)Cc2ccccc2F)ccc1-n1cnnn1	.	.	.	13	/	.	.
Cc1ccc(O)c(C(=O)/C=C/c2ccc3c(c2)OCCCO3)c1	.	61	.	12	/	.	.
CC(/C=C1\SC(=S)N(C(C(=O)O)C(C)C)C1=O)=C\c1ccccc1 (stereo not given)	/	.	/	18.5	/	/	.
O=C(COC(=O)CCCN1C(=O)c2cccc3cccc(c23)C1=O)Nc1cccc(C(F)(F)F)c1	.	.	.	12	/	.	.
SMILES	BB579 growth dn	WT yeast gro inh	Yeast life ext	RAM inhibit	DAT uptake mod	Measles CPE	RAM efflux-def
COc1ccc(C(=O)/C=C/Nc2ccc(S(=O)(=O)Nc3ncccn3)cc2)cc1	.	.	.	12	/	.	.
CCN1/C(=C/c2cc[n+](CCCS(=O)(=O)[O-])c3ccccc23)Sc2ccccc21	/	.	/	.	/	/	/
O=[N+]([O-])c1ccc(-c2nnc(-c3ccccc3)c(NCCCO)n2)cc1	.	.	.	13	/	.	.
NC(=O)C1CC(O)CN1c1nc(CN2CCOCC2)nc2scc(-c3ccccc3)c12 (stereo not given)	.	.	.	.	.	/	/
COc1ccccc1CN(Cc1nc2ccccc2c(=O)[nH]1)S(=O)(=O)c1ccc(C)cc1	.	.	.	.	.	.	/
Cc1cccc2c(N=Nc3ccc(S(=O)(=O)Nc4ccc(Cl)cc4)cc3[N+](=O)[O-])c(O)[nH]c12	/	.	/	.	/	/	/
O=C(CSc1ccc(Cl)cc1)N1CCN(c2c(Cl)cccc2[N+](=O)[O-])CC1	.	.	.	16.6	.	.	.
O=C(Nc1ccc(N2CCOCC2)cc1)c1ccc2nc(-c3ccco3)c(-c3ccco3)nc2c1	.	.	.	.	.	.	/
Cc1ccc(S(=O)(=O)NCCCCCC(=O)Nc2c(C)n(C)n(-c3ccccc3)c2=O)cc1	/	.	/	.	/	/	/
O=C(CCCc1ccccc1)NCCCN1CCOCC1	.	.	.	.	.	.	/
CCOC(=O)c1c(C)[nH]c(C2=NNC(=NC3CC3)SC2)c1C	/	.	/	.	/	/	/
CCCCC(=O)Nc1ccccc1C(=O)OCC(=O)c1ccc2c(c1)OCCO2	.	.	.	13	/	.	.
Cn1c(CN2CCOCC2)nnc1SCC(=O)NC1CCCCC1	.	.	.	.	.	.	/
C/C(=N\NC(=O)c1ccc([N+](=O)[O-])c(C)c1)c1ccccc1Cl	.	.	.	.	/	.	/
N#Cc1c(SCC(N)=O)nsc1SCc1ccccc1Cl	.	.	.	.	.	.	/
O=C(c1ccco1)N1CCN(c2c([N+](=O)[O-])nn(-c3cccc(Cl)c3)[n+]2[O-])CC1	/	.	/	.	/	/	/
O=C(NCCc1c[nH]c2ccccc12)C(=O)NCC1OCCCN1S(=O)(=O)c1cc(F)ccc1F (stereo not given)	/	.	/	.	/	/	/
